Measurements of several laboratories.
Lines come from different studies, so protocols differ.
Read-out: cell growth or viability

SMILES | cell line | test | conditions | quantity | result
NCCC(=O)Nc1ccccc1/N=c1\cc(-c2ccc3nc(N)oc3c2)oc2ccccc12 | NCI-H1975 | CCK-8 | 1 µM | inhibition | 43.6%
CCCCC(=O)Nc1ccc(-c2ccc3ncn(CC#N)c(=O)c3c2)cn1 | NCI-H1975 | CCK-8 | 72 h | IC50 | > 10000 nM
CCCCCCCCCCCCCCCCCCOc1cccc(CC(=O)OCC[N+](C)(C)C)c1 | NCI-H322M | SRB | 10 µM | inhibition | 0.32%
NCC(=O)Nc1ccccc1/N=c1\cc(-c2ccc3c(c2)OCCO3)oc2cc(F)ccc12 | NCI-H1975 | CCK-8 | 1 µM | inhibition | 4.41%
CCCCC(=O)Nc1ccc(-c2cnc3ccn(CCC)c(=O)c3c2)cn1 | NCI-H1975 | CCK-8 | 72 h | IC50 | 1210 nM
O=C(Nc1ccccc1/N=c1\cc(-c2ccc3c(c2)OCCO3)oc2cc(F)ccc12)N1CCOCC1 | NCI-H1975 | CCK-8 | 1 µM | inhibition | 2.35%
O=C(Nc1cc(C(F)(F)F)cc(C(F)(F)F)c1)Nc1nc2cc(-c3ccc4ncn(Cc5ccccc5)c(=O)c4c3)ccc2s1 | NCI-H1975 | MTT | 72 h | IC50 | > 20000 nM
CCCCCCCCCCCCCCCCCCOc1ccccc1CC(=O)OCC[N+]1(C)CCCCC1 | NCI-H322M | SRB | 10 µM | inhibition | 15.4%
CNCCC(=O)Nc1ccccc1/N=c1\cc(-c2ccc3nc(N)oc3c2)oc2ccccc12 | NCI-H1975 | CCK-8 | 1 µM | inhibition | 43%
CCCCn1cnc2ccc(-c3ccc(NC(=O)Nc4ccc(F)cc4)nc3)cc2c1=O | NCI-H1975 | CCK-8 | 72 h | IC50 | 1410 nM
O=C(Nc1ccc(Br)cc1)Nc1nc2cc(-c3ccc4ncn(Cc5ccccc5)c(=O)c4c3)ccc2s1 | NCI-H1975 | MTT | 72 h | IC50 | > 20000 nM
CCCCCCCCCCCCCCCCCCOc1ccccc1CC(=O)OCCC[N+](C)(C)C | NCI-H322M | SRB | 10 µM | inhibition | 15.7%
CCCC(=O)Nc1nc2cc(-c3ccc4ncn(Cc5ccccc5)c(=O)c4c3)ccc2s1 | NCI-H1975 | MTT | 72 h | IC50 | > 20000 nM
CCCCCCCCCCCCCCCCCCOc1ccc(CC(=O)OCCC[N+](C)(C)C)cc1 | NCI-H322M | SRB | 10 µM | inhibition | 9.97%
Oc1cccc(-c2nc(N3CCOCC3)c3oc4ncccc4c3n2)c1 | NCI-H1975 | CCK-8 | 1 µM | inhibition | 38%
COc1cccc2c1C(=O)c1c(O)c3c(c(O)c1C2=O)C[C@@](O)(C(=O)CO)C[C@@H]3O[C@H]1C[C@H](N)[C@H](O)[C@H](C)O1 | NCI-H1975 | MTT | 72 h | IC50 | 67 nM
CCCCCCCCCCCCCCCCCCOc1cccc(CC(=O)OCC[N+](CC)(CC)CC)c1 | NCI-H322M | SRB | 10 µM | inhibition | 22.3%

SMILES | cell line | test | conditions | quantity | result
CCCCC(=O)Nc1ccc(-c2ccc3ncn(CCF)c(=O)c3c2)cn1 | NCI-H1975 | CCK-8 | 72 h | IC50 | 190 nM
CCCCCCCCCCCCCCCCCCOc1ccccc1CC(=O)OCC[N+]1(C)CCOCC1 | NCI-H322M | SRB | 10 µM | inhibition | 20.2%
CCCn1cnc2ccc(-c3ccc(N4CCCCC4=O)nc3)cc2c1=O | NCI-H1975 | CCK-8 | 72 h | IC50 | > 10000 nM
NCCCC(=O)Nc1ccccc1/N=c1\cc(-c2ccc3c(c2)OCO3)oc2ccccc12 | NCI-H1975 | CCK-8 | 1 µM | inhibition | 1.32%
O=C(Nc1cccc(C(F)(F)F)c1)Nc1nc2cc(-c3ccc4ncn(CCN5CCOCC5)c(=O)c4c3)ccc2s1 | NCI-H1975 | MTT | 72 h | IC50 | 1480 nM
CCCCC(=O)Nc1ccc(-c2ccc3ncn(CC)c(=O)c3c2)cn1 | NCI-H1975 | CCK-8 | 72 h | IC50 | 250 nM
COc1ccc2/c(=N/c3ccccc3NC(=O)CN)cc(-c3ccc4c(c3)OCCO4)oc2c1 | NCI-H1975 | CCK-8 | 1 µM | inhibition | 8.23%
C[C@H](Nc1ccc2c(c1)OCCn1cc(N3C(=O)OC[C@H]3C(F)F)nc1-2)C(N)=O | KPL4 | ATP luminescence | 5 days | EC50 | 73.7 nM
CCCn1cnc2ccc(-c3ccc(NC(=O)CC)nc3)cc2c1=O | NCI-H1975 | CCK-8 | 72 h | IC50 | 1080 nM
Cc1nc(NC(=O)N2CCC[C@H]2C(N)=O)sc1-c1ccnc(C(C)(C)C(F)(F)F)c1 | KPL4 | ATP luminescence | 5 days | EC50 | 1190 nM
NCCC(=O)Nc1cccc(/N=c2\cc(-c3ccc4c(c3)OCO4)oc3ccccc23)c1 | NCI-H1975 | CCK-8 | 1 µM | inhibition | 2.94%
O=C(Nc1ccc(F)cc1)Nc1nc2cc(-c3ccc4ncn(CC5CC5)c(=O)c4c3)ccc2s1 | NCI-H1975 | MTT | 72 h | IC50 | 1130 nM
Cc1nc(Nc2ncc(C(=O)Nc3c(C)cccc3Cl)s2)cc(N2CC[C@H](O)C2)n1 | Pfeiffer | ATP luminescence | 10 µM, 72 h | inhibition | 96%
CC(=O)Nc1nc2cc(-c3ccc4ncn(Cc5ccccc5)c(=O)c4c3)ccc2s1 | NCI-H1975 | MTT | 72 h | IC50 | > 20000 nM
CCCCn1cnc2ccc(-c3ccc(NC(=O)Nc4ccccc4)nc3)cc2c1=O | NCI-H1975 | CCK-8 | 72 h | IC50 | 2460 nM
CCCCCCCCCCCCCCCCCCOc1cccc(CC(=O)OCC[N+]2(C)CCOCC2)c1 | NCI-H322M | SRB | 10 µM | inhibition | 1.47%
CC(=O)O[C@H]1C(=O)[C@@]2(C)[C@H]([C@H](OC(=O)c3ccccc3)[C@]3(O)C[C@H](OC(=O)[C@H](O)[C@@H](NC(=O)c4ccccc4)c4ccccc4)C(C)=C1C3(C)C)[C@]1(OC(C)=O)CO[C@@H]1C[C@@H]2O | NCI-H1975 | MTT | 72 h | IC50 | 72 nM
